Experimental data published in PMC7063993 (ACS chemical neuroscience, 2019).
pIC50: −log10 of the molar value.

Assays:
HepG2 cells [1] = test: MTT cell viability assay, HepG2 cell toxicity; assay type: cell-based, Human; details: same conditions/concentrations as MN9D experiments
Procedure, shortened: (§1)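 Cells grown in 96-well plates to ~70–80% confluence. Medium replaced with DMEM containing test compound at varying concentrations, 18 h (12 h in one series) at 37 °C. MTT added for 2 h at 37 °C. Formazan dissolved in 50% DMF/20% SDS for 12 h at 37 °C and read as A570 minus A650. Viability expressed as % of untreated controls.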

MN9D cells [2] = test: Chromatin condensation test for apoptosis; assay type: cell-based, mouse; details: 200 μM [1], 12 h, 300 nM DAPI
Procedure, shortened: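 MN9D cells on glass-bottomed plates exposed to test compound for 12 h. Nuclear DAPI fluorescence (Ex/Em 358/461 nm) from chromatin condensation observed by fluorescence microscopy. Controls handled the same way without toxin.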

[3] = tested on: dopaminergic SH-SH5Y cells; test: MTT cell viability assay, SH-SY5Y cell toxicity; assay type: cell-based; details: read-out: IC50 (SH-SH5Y cell toxicity)
Procedure, shortened: as §1

[4] = Relative lipophilicity estimated by reverse phase HPLC retention times; assay type: physicochemical
MN9D cells [5] = test: Cellular uptake into MN9D cells; assay type: cell-based, mouse; details: for Concentration dependence of MN9D cell uptake: up to 100 μM (0-100 μM for 45 min for [3], [4], [5])
Procedure, shortened: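 MN9D cells seeded at 0.25 x 10⁶ cells/well and grown 2–3 days to 70–80% confluency. Test compound in warm KRB-HEPES (pH 7.4) at 37 °C: 50 μM for 0–60 min (time course) or varying concentrations for 45 min. Cells washed in ice-cold buffer and pellets extracted with 0.1 M HClO₄. C18 reversed-phase HPLC-UV quantified against standard curves. Normalized to Bradford protein, time-zero readings subtracted.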

MN9D cells [6] = test: Intracellular ROS levels by DCFH-DA in MN9D cells; assay type: cell-based, mouse
[7] = tested on: MN9D cell mitochondrial membrane potential; test: Mitochondrial membrane potential; assay type: cell-based, mouse; details: 500 μM, 1 h of incubation, TMRM
Procedure, shortened: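 MN9D cells on glass-bottomed plates loaded with 50 nM TMRM in KRB-HEPES for 45 min in the dark. Fluorescence (Ex/Em 543/573 nm) recorded from 15–20 ROIs every 5 s for 3 min as baseline. Test compound then added and recording continued every 15 s for 1 h. Background subtracted and ROI averages taken as membrane potential.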

[8] = Uptake into isolated intact MN9D cell mitochondria; set-up: species or system mouse; details: 50 μM, 45 min
HepG2 cells [9] = test: Intracellular ROS levels by DCFH-DA in HepG2 cells; assay type: cell-based, Human; details: 1 h
Procedure, shortened: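 Cells in 12-well plates loaded with 10 μM DCFH-DA in KRB-HEPES for 1 h, then washed with ice-cold buffer. Exposed to test compound in the same buffer for 1 h at 37 °C. Harvested and lysed in 0.1 M Tris (pH 7.5) with 1% Triton X-100, then cleared by centrifugation. DCF fluorescence read at Ex/Em 488/524 nm and normalized to protein content.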

dopaminergic MN9D cells = test: MTT cell viability assay, MN9D cell toxicity; assay type: cell-based, mouse; details: Asc pre-treatment 30 min, 8 μM [3] or 40 μM [1], 18 h
Procedure, shortened: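 MN9D cells in 96-well plates pretreated with ascorbate (0–500 μM) for 30 min at 37 °C. Then exposed to a fixed concentration of test compound with the same ascorbate level for 18 h at 37 °C. Read by MTT (A570 − A650) as % of controls. Parallel toxin-free wells at each ascorbate level subtracted to correct for MTT reduction by ascorbate.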

[10] = tested on: rat brain mitochondrial complex I; test: Mitochondrial complex I; assay type: biochemical

CC(=C[n+]1ccc(-c2ccccc2)cc1)c1ccccc1 [[1], N-(2-phenyl-1-propene)-4-phenyl-pyridinium]
Toxicity to HepG2 cells (HepG2 cells [1]): not significantly toxic
Chromatin condensation (nuclear DAPI fluorescence) in MN9D cell death (MN9D cells [2]): associated with chromatin condensation
pIC50 [3]: ~4.30
RT (relative lipophilicity, reverse phase HPLC retention time) [4]: 6.33 min
Time course of MN9D cell uptake (MN9D cells [5]; 50 μM, up to 1 h, 37°C): linear
Concentration dependence of MN9D cell uptake (MN9D cells [5]): non-saturable

4-(4′-methoxyphenyl-1-[2-(4-fluorophenyl)-propyl]pyridinium bromide [[5]]
Effect on intracellular ROS levels in MN9D cells (MN9D cells [6]; MN9D cells, up to 100 μM, 1 h, DCFH-DA): did not significantly increase
Depolarization of MN9D cell mitochondrial membrane potential [7]: very weakly
Uptake into isolated intact MN9D mitochondria [8]: accumulate efficiently in intact mitochondria with comparable efficiency
RT (relative lipophilicity, reverse phase HPLC retention time) [4]: 6.97 min
Effect on intracellular ROS levels in HepG2 cells (HepG2 cells [9]): did not increase
Concentration dependence of MN9D cell uptake (MN9D cells [5]): concentration dependent and non-saturable

O=C1O[C@H]([C@@H](O)CO)C(O)=C1O [Asc, ascorbate, reference compound]
Effect on [1]-mediated ROS production in MN9D cells (MN9D cells [6]; Asc 0-2 mM pre-incubation 1 h, then 200 μM [1] for 5 h): effectively reduces
Effect on [1] and [3]-mediated MN9D cell death (dopaminergic MN9D cells): protects

C[n+]1ccc(-c2ccccc2)cc1 [MPP^+, 1-methyl-4-phenylpyridinium]
Relative percent inhibition of complex I ([10]; 100 μM, rat brain mitochondrial membranes): 12.5%

4-(4′-methoxyphenyl-1-[2-(4-chlorophenyl)-propyl] pyridinium bromide [[3]]
Increase of intracellular ROS level from the baseline levels (MN9D cells [6]; MN9D cells, 100 μM, 1 h, DCFH-DA): 2.5–3.0 fold
Depolarization of MN9D cell mitochondrial membrane potential [7]: drastically
Uptake into isolated intact MN9D mitochondria [8]: accumulate efficiently in intact mitochondria with comparable efficiency
RT (relative lipophilicity, reverse phase HPLC retention time) [4]: 8.39 min
Effect on intracellular ROS levels in HepG2 cells (HepG2 cells [9]): did not increase
Concentration dependence of MN9D cell uptake (MN9D cells [5]): concentration dependent and non-saturable

C=C(C)[C@H]1Cc2c(ccc3c2O[C@@H]2COc4cc(OC)c(OC)cc4[C@@H]2C3=O)O1 [rotenone]
Inhibition of ubiquinone dependent NADH oxidation activity of complex I ([10]; 10 μM, positive control, compared to control): more than 85%
